Compounds with a hit are over-represented: about 3.8% of the library has one in this group of screens.
KCNQ1 pot: potentiators or activators of human KCNQ1 potassium channel. hit rate 0.35% among 310,000. CHO-K1 KCNQ1, thallium flux FluxOR fluorescence; active compounds read high. B-score at 10 µM. P51787;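 active means fluorescence ratio B-score, a plate-corrected score, at least three library SD, with initial intensity B-score within 5 SD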
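Doses: Single concentration per compound, DMSO matched to controls | Test system: KCNQ1-transfected CHO-K1 cells | Timing: 90 min dye loading and 20 min compound exposure, both at room temperature | Measured by: Kinetic FluxOR thallium fluorescence, 10-s 1-Hz baseline, 110-s post-stimulus read | Medium: Assay buffer with matched DMSO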
Kir21 inh: Kir2.1 (mouse) channel inhibition. P35561. HEK293-Kir2.1, FluxOR thallium flux fluorescence; active compounds read low. B-score at 10 µM. hit rate 0.85% among 310,000. AID 1672;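 active means fluorescence ratio B-score at or below minus 3 SD of library scores, with starting-brightness B-score within 2 SD, cut at about -4.2 in these data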;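 further: channel flux triggered by added potassium and thallium sulfate stimulus; B-score of peak minus minimum fluorescence over baseline after thallium stimulus; more negative B-score means stronger Kir2.1 block with less thallium influx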
hERG protect: compounds protecting human hERG from proarrhythmic drug block; CHO-hERG, FluxOR thallium flux, dofetilide IC70 present; activation (rescue from dofetilide block), less the hit threshold, % at 10 µM; hit rate 0.51% among 310,000;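 active means activation above the mean of controls blocked by dofetilide plus 5 SD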;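 further: thallium influx through hERG after potassium depolarization seen as dye fluorescence rise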
KCNQ1 block: inhibitors of human KCNQ1 potassium channel. P51787. CHO-K1 KCNQ1, FluxOR thallium flux fluorescence; active compounds read high. AID 2642. B-score at 10 µM. hit rate 1.3% among 310,000;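 active means compounds whose thallium flux B-score, printed positive for inhibition, exceeds three library SD while starting fluorescence stays within three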;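 further: channel opened by potassium depolarization with thallium stimulus after 20 min compound exposure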
KCNK3 inh: human KCNK3 channel inhibition, primary screen. O14649. CHO-KCNK3 thallium flux, FluxOR fluorescence; active compounds read low. B-score at 10 µM. hit rate 0.84% among 340,000. AID 602410;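 active means B-score under library mean minus 4 SD, starting fluorescence ratio at most library mean plus 5 SD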;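 further: more negative B-score means stronger inhibition of thallium flux through KCNK3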
Target sequence (O14649 whole entry, looked up): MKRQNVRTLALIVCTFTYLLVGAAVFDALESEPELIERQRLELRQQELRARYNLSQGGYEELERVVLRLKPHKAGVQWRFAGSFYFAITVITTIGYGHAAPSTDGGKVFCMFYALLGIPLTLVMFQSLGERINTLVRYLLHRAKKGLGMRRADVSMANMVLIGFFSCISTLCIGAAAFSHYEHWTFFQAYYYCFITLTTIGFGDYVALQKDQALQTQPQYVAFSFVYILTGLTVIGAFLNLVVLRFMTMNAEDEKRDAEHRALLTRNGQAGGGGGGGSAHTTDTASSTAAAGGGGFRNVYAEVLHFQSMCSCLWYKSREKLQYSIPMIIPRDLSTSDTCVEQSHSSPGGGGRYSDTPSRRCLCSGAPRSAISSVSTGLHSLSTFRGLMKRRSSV
KCNK9 block: inhibitors of human KCNK9 two-pore domain potassium channel; B-score at 10 µM; AID 488922; hit rate 1.2% among 310,000; Q9NPC2; HEK293 KCNK9, FluxOR thallium flux fluorescence; active compounds read low;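 active means ratio B-score over 3 SD below the library mean, with starting fluorescence within 5 SD of its mean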;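 further: negative B-score means less thallium flux so channel inhibition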
Target sequence (Q9NPC2 whole entry, looked up, the tested form may be a part): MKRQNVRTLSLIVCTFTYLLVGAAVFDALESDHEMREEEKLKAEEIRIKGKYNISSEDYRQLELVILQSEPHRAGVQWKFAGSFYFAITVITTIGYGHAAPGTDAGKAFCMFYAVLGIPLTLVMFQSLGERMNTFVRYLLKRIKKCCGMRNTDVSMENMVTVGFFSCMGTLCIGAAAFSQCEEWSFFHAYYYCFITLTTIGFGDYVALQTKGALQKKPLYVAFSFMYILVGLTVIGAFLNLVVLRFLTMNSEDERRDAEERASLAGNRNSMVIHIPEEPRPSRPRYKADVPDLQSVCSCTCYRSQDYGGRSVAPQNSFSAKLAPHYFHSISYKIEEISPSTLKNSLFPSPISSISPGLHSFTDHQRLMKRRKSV
KCNK9 block conf: human KCNK9 inhibitor confirmation; inhibition, % at 10 µM; shares compounds with KCNK9 block; hit rate 43% among 4,900; AID 492992; HEK293 KCNK9 cells, FluxOR thallium flux fluorescence;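 active means thallium signal inhibited by more than 5 SD of the compound-free buffer control wells, on both duplicate plates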
Kir21 sel: tests whether KCNK9 modulators also affect mouse Kir2.1; shares compounds with KCNK9 block; Kir2.1 cells, FluxOR thallium flux fluorescence; inhibition, % at 10 µM; hit rate 4% among 4,900; AID 492993;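 active means thallium signal drop more than 5 SD beyond the mean of the no-compound control wells, seen in both duplicate plates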;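 further: signal is fluorescence rise after thallium addition divided by baseline fluorescence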
KCNK9 uninduced: second counter-screen for KCNK9 modulators: effect in non-induced cells. shares compounds with KCNK9 block. non-induced KCNK9-HEK293, FluxOR thallium flux. inhibition, % at 10 µM. hit rate 40% among 4,900. AID 492997;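 active means thallium signal drop beyond 5 SD of the untreated control mean, on both duplicate plates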
KCNK3 confirm: confirmation of human KCNK3 two-pore domain potassium channel inhibitors; shares compounds with KCNK3 inh; CHO-KCNK3 thallium flux, FluxOR fluorescence; 0% buffer, 100% carvedilol maximal block; ratio percent of control, % at 10 µM; hit rate 99% among 2,400;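 active means ratio percent of control, averaged over triplicates, above buffer control mean plus 5 SD, cut at about 64% in these data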;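 further: ratio is the fluorescence rise from min to max over baseline after thallium stimulus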
KCNK3 noninduced: activity in cells without induced KCNK3 expression | shares compounds with KCNK3 inh | non-induced KCNK3 parental cells, FluxOR thallium flux; active compounds read low | thallium flux ratio (lower = more inhibition) at 10 µM | hit rate 40% among 2,400 | AID 651747;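 active means thallium flux ratio, averaged over three wells, more than 5 SD below the buffer control mean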;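 further: host cells are CHO cells without KCNK3 induction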
A number is an active result; n = inactive; x = not tested or not shown.

SMILES | KCNQ1 pot | Kir21 inh | hERG protect | KCNQ1 block | KCNK3 inh | KCNK9 block | KCNK9 block conf | Kir21 sel | KCNK9 uninduced | KCNK3 confirm | KCNK3 noninduced
COc1ccc(NC(=O)c2sccc2SCc2cccc(C(F)(F)F)c2)cc1 | n | -4.51 | n | n | -9.1 | -16.2 | 54.5% | 34.0% | 40.5% | 118.0 | n
COc1ccccc1C(=O)Nc1ccc(S(=O)(=O)N(C)c2ccccc2)cc1 | n | n | n | n | -9.27 | -9.13 | 48.5% | n | n | 106.0 | n
CCC(=O)Nc1cccc(NC(=S)NC(=O)c2ccc(Cl)cc2Cl)c1 | n | n | n | n | n | n | x | x | x | x | x
COc1ccccc1N1CCN(/N=C/C(Cl)=C/c2ccccc2)CC1 | n | n | n | n | n | n | x | x | x | x | x
COc1ccc(C)cc1NC(=O)c1cccc(C(=O)Nc2cc(C)ccc2OC)n1 | n | n | n | n | n | -15.5 | 61.0% | n | 31.5% | 107.3 | n
CC(Oc1ccc(Cl)cc1Cl)C(=O)Nc1ccc(S(=O)(=O)Nc2cnc3ccccc3n2)cc1 (centres undefined) | n | n | n | n | x | n | n | n | n | x | x
O=C(NNC(=O)c1cc(-c2ccc(Cl)cc2)nc2ccccc12)c1csc(N2CCOCC2)n1 | n | n | n | n | -9 | -10.3 | 28.5% | n | n | 79.7 | n
CCOC(=O)CNC(=O)C12CC3CC(C1)CC(c1ccc(C)cc1)(C3)C2 | n | n | n | n | n | n | n | n | n | x | x
CCc1ccc(NC(=O)c2sccc2-n2cccc2)cc1 | n | n | n | n | -12 | -8.6 | 59% | n | 40% | 100 | 0.15
Cc1cc(C(=O)N/N=C/c2ccc(-c3cccc(Br)c3)o2)n[nH]1 | n | n | n | n | -11.1 | -17.1 | 44.0% | n | n | 87.3 | n
CC(C1CC1)N(Cc1ccccc1)C(=S)Nc1cccc(C(F)(F)F)c1 (centres undefined) | n | n | n | n | -9.15 | -13 | 56.5% | n | 39.0% | 124.7 | n
O=C(Nc1cscc1S(=O)(=O)c1ccc(Cl)cc1)c1ccccc1Cl | n | n | n | n | n | n | x | x | x | x | x
CCOC(=O)NC(N(O)c1cccc(Cl)c1)C(Cl)(Cl)Cl (centres undefined) | n | n | n | n | -12 | -13 | 54% | n | 28% | 112 | n
Cc1cc(NC(=O)CSc2cc(Cl)ccc2Cl)n(-c2ccccc2)n1 | n | n | n | n | -9.62 | -9.98 | 48.0% | n | n | 127.3 | 0.139
c1ccc(N2CCN(c3ncnc4scc(-c5cccs5)c34)CC2)cc1 | n | n | n | n | -8.9 | -13 | 42% | n | 36% | 148 | 0.11
CC1/C(=C\c2ccc(Cl)cc2)C(=O)C2CC1C2(C)C (centres undefined) | n | n | n | n | n | n | n | n | n | x | x
CC(=O)c1c(C)[nH]c(C(=O)NCC2CCCCC2)c1C | n | n | n | n | n | n | x | x | x | x | x
COC(=O)c1cc(COc2ccc3oc(C)c(C(=O)OC(C)C)c3c2)c(C)o1 | n | n | n | n | n | -10.2 | n | n | 46.0% | 92.3 | 0.142
Cc1ccc(NC(=O)CN(c2ccc(Cl)cc2)S(=O)(=O)c2cc([N+](=O)[O-])ccc2Cl)c(C)c1 | n | n | n | n | -14.9 | -13.6 | 62.5% | n | 36.5% | 115.3 | n
CCOC(=O)C(C)Sc1nc(-c2ccco2)cc(C(F)(F)F)c1C#N (centres undefined) | n | n | n | n | -12.1 | -15.7 | 70.5% | n | 44.0% | 97.7 | 0.131
COc1ccc(-c2ccc(SCC(=O)c3ccc(F)cc3)nn2)cc1OC | n | n | n | n | -9.8 | -15.5 | 64.5% | n | n | 118.3 | n
CCOC(=O)c1c(S(=O)(=O)Nc2ccc(F)cc2C)c(C)n(C)c1C | n | n | n | n | -9.5 | -14 | 64% | n | 26% | 116 | n
CCOc1ccc(OCCSc2nnnn2C2CCCCC2)cc1 | n | n | n | n | -12.1 | -14.1 | 68.0% | n | 44.0% | 118.3 | 0.156
O=C(Nc1nc(-c2ccc(Cl)s2)cs1)c1cccs1 | n | n | n | n | -8.87 | -9.16 | n | n | 31.5% | 97.0 | n
CN1CCN(Cc2cn[nH]c2-c2ccc(F)cc2F)[C@@H](c2ccccc2)C1 | n | n | n | n | n | n | x | x | x | x | x
SMILES | KCNQ1 pot | Kir21 inh | hERG protect | KCNQ1 block | KCNK3 inh | KCNK9 block | KCNK9 block conf | Kir21 sel | KCNK9 uninduced | KCNK3 confirm | KCNK3 noninduced
CC(=O)c1ccc(N2CCN(C(=O)c3cccs3)CC2)c(F)c1 | n | n | n | n | n | n | x | x | x | x | x
COc1cccc(C(=O)Nc2cc(C)nn2-c2ccccc2)c1OC | n | n | n | n | n | n | x | x | x | x | x
Cc1ccc(C(c2nnnn2C2CCCCC2)N(C)C2CCCCC2)cc1 (centres undefined) | n | n | n | n | n | -9.4 | n | n | 43% | 117 | 0.13
Cc1nc(NCCc2ccccc2)c2oc3ccccc3c2n1 | n | n | n | n | -10 | -13 | 56% | n | n | 131 | 0.12
CN(Cc1ccccc1)C(=O)COC(=O)C1CCN(S(=O)(=O)c2cccs2)CC1 | n | n | n | n | n | n | x | x | x | x | x
CSc1nc(Oc2ccc3ccccc3c2)c2sccc2n1 | n | n | n | n | -8.96 | -10.3 | 41.0% | n | 32.5% | 98.3 | n
O=C(COC(=O)c1ccc(S(=O)(=O)N2CCCC2)cc1)Nc1ccccc1 | x | x | x | x | n | x | x | x | x | x | x
Cc1cc(NC(=O)c2cccc(COc3ccc(Br)cc3)c2)no1 | n | n | n | n | -8.9 | -11 | n | n | n | 65 | n
CCOc1ccccc1C(=O)Nc1cc2c(cc1N1CCCC1)n(CC)c(=O)n2CC | n | n | n | n | -8.8 | -14 | 51% | n | 22% | 101 | n
Cc1ccc2c(c1)N(Cc1cccc(C#N)c1)C=NS2(=O)=O | n | n | n | n | n | n | x | x | x | x | x
COc1ccc(C(=O)COC(=O)C(CC(C)C)N2C(=O)c3ccccc3C2=O)cc1 (centres undefined) | n | n | n | n | n | n | x | x | x | x | x
O=C(CN1CCN(c2cccc(C(F)(F)F)c2)CC1)N(C1CC1)C1CCS(=O)(=O)C1 (centres undefined) | x | x | x | x | n | x | x | x | x | x | x
O=C(CCCCCN1C(=O)[C@@H]2Cc3ccccc3CN2C1=O)Nc1ccccc1F | n | n | n | n | n | n | x | x | x | x | x
CCOc1ccccc1OCCOc1ccccc1CC | n | n | n | n | n | n | n | n | n | x | x
